Experimental data as given in ChEMBL document CHEMBL4312027, “Synthesis, characterization, and biological activity of a triphenylphosphonium-containing imidazolium salt against select bladder cancer cell lines” (Eur J Med Chem, 2020).
Calls of active or inactive are those of the source. No cut-off for these calls is given here.

Key:
[1] = test system: RT-112; assay: Growth inhibition of human RT112 cells at 1000 uM measured after 5 mins by Celltiter-Glo luminescent cell viability assay; assay type: functional, cell-based
How it was run: (§1)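 Cells seeded 10000/well, 24 h, then exposed in ATCC-recommended medium to 62.5–2000 μM (two-fold steps) or vehicle for the set time (5–60 min), then normal medium. After 24 h, plates equilibrated 30 min at room temperature, CellTiter-Glo added, 2 min at room temperature, luminescence read. Survival relative to vehicle control; quadruplicate.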

[2] = test system: RT-112; assay: Growth inhibition of human RT112 cells at 1000 uM measured after 15 to 60 mins by Celltiter-Glo luminescent cell viability assay relative to control; assay type: functional; conditions: read-out: GI; how it was run: as §1
[3] = test system: RT-112; assay: Growth inhibition of human RT112 cells at 500 uM measured after 1 hr by Celltiter-Glo luminescent cell viability assay relative to control; assay type: functional; conditions: RT-112, 1 h, read-out: GI; how it was run: as §1
[4] = test system: SW780; assay: Growth inhibition of human SW780 cells measured after 1 hr by Celltiter-Glo luminescent cell viability assay; assay type: functional; conditions: SW780, 1 h; how it was run: as §1
[5] = Solubility of compound in water; assay type: physicochemical
[6] = test system: RT-4; assay: Growth inhibition of human RT4 cells at 1000 uM measured after 5 mins by Celltiter-Glo luminescent cell viability assay; assay type: functional, cell-based; how it was run: as §1
[7] = test system: K562; assay: Growth inhibition of human K562 cells assessed as growth percent at 10 uM incubated for 48 hrs by sulforhodamine B assay relative to control; assay type: functional; conditions: K562, 48 h, read-out: Activity
[8] = test system: MOLT-4; assay: Growth inhibition of human MOLT4 cells assessed as growth percent at 10 uM incubated for 48 hrs by sulforhodamine B assay relative to control; assay type: functional; conditions: MOLT-4, 48 h, read-out: Activity
[9] = test system: RPMI-8226; assay: Growth inhibition of human RPMI8226 cells assessed as growth percent at 10 uM incubated for 48 hrs by sulforhodamine B assay relative to control; assay type: functional; conditions: RPMI-8226, 48 h, read-out: Activity
[10] = test system: A549; assay: Growth inhibition of human A549/ATCC cells assessed as growth percent at 10 uM incubated for 48 hrs by sulforhodamine B assay relative to control; assay type: functional; conditions: A549, 48 h, read-out: Activity
[11] = test system: HOP-92; assay: Growth inhibition of human HOP92 cells assessed as growth percent at 10 uM incubated for 48 hrs by sulforhodamine B assay relative to control; assay type: functional; conditions: HOP-92, 48 h, read-out: Activity
[12] = test system: HCT-15; assay: Growth inhibition of human HCT15 cells assessed as growth percent at 10 uM incubated for 48 hrs by sulforhodamine B assay relative to control; assay type: functional; conditions: HCT-15, 48 h, read-out: Activity
[13] = test system: HT-29; assay: Growth inhibition of human HT-29 cells assessed as growth percent at 10 uM incubated for 48 hrs by sulforhodamine B assay relative to control; assay type: functional; conditions: HT-29, 48 h, read-out: Activity
[14] = test system: SF-268; assay: Growth inhibition of human SF268 cells assessed as growth percent at 10 uM incubated for 48 hrs by sulforhodamine B assay relative to control; assay type: functional; conditions: SF-268, 48 h, read-out: Activity
[15] = test system: MDA-MB-435; assay: Growth inhibition of human MDA-MB-435 cells assessed as growth percent at 10 uM incubated for 48 hrs by sulforhodamine B assay relative to control; assay type: functional; conditions: MDA-MB-435, 48 h, read-out: Activity
[16] = test system: UACC-257; assay: Growth inhibition of human UACC257 cells assessed as growth percent at 10 uM incubated for 48 hrs by sulforhodamine B assay relative to control; assay type: functional; conditions: UACC-257, 48 h, read-out: Activity
[17] = test system: NCI/ADR-RES; assay: Growth inhibition of human NCI/ADR-RES cells assessed as growth percent at 10 uM incubated for 48 hrs by sulforhodamine B assay relative to control; assay type: functional; conditions: read-out: Activity
[18] = test system: ACHN; assay: Growth inhibition of human ACHN cells assessed as growth percent at 10 uM incubated for 48 hrs by sulforhodamine B assay relative to control; assay type: functional; conditions: read-out: Activity
[19] = test system: SN12C; assay: Growth inhibition of human SN12C cells assessed as growth percent at 10 uM incubated for 48 hrs by sulforhodamine B assay relative to control; assay type: functional; conditions: read-out: Activity
[20] = test system: UO-31; assay: Growth inhibition of human UO31 cells assessed as growth percent at 10 uM incubated for 48 hrs by sulforhodamine B assay relative to control; assay type: functional; conditions: UO-31, 48 h, read-out: Activity
[21] = test system: Hs-578T; assay: Growth inhibition of human Hs 578T cells assessed as growth percent at 10 uM incubated for 48 hrs by sulforhodamine B assay relative to control; assay type: functional; conditions: read-out: Activity
[22] = test system: J82; assay: Cell cycle arrest in human J82 cells assessed as increase in cell accumulation at sub-G1 phase at 250 to 500 uM incubated for 1 hr measured after culturing in normal medium for 24 hrs by propidium iodide/RNase staining based FACScan flow cytometry analysis; assay type: functional
How it was run: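 Seeded at 300,000 cells/well in triplicate per treatment; 24 h later exposed to 250 or 500 μM or vehicle for 1 h. After 24 h in normal media, media plus cells were collected, washed, fixed in cold 70% ethanol (4 °C, 30 min), treated with phosphate citric acid buffer, stained with PI/RNase and gated for sub-G1 by flow cytometry.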

[23] = test system: RT-112; assay: Mito-toxicity in mitochondria isolated from human RT112 cells assessed as increase in cytochrome C release at 200 uM incubated for 1 hr and measured after 4 hrs incubation in preservative buffer by Western blot analysis; assay type: functional
How it was run: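 Mitochondria isolated from 20 million RT112 cells with a kit. Exposed to 200 μM, 100 μM CCCP or 10% DMSO for 1 h at 37 °C, then kept in mitochondria preservative buffer at 37 °C. Spun after 1 h and 4 h into supernatant and pellet; pellet lysed. Cytochrome c in each fraction detected by western blot.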

[24] = test system: RT-112; assay: Induction of mitochondrial membrane depolarization in human RT112 cells at 200 uM measured after 1 hr by JC-1 staining based confocal microscopy; assay type: functional, cell-based
How it was run: (§2)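 RT112 cells, 200000 per glass-bottom dish, plated overnight. Exposed to 200 μM for 45 min, then JC-1 added (final 10 μg/mL) for 15 min. Confocal live imaging, excitation 485 nm, emission 530 and 590 nm, every 15 min for 6 h. Red punctate staining taken as polarized mitochondria, green as depolarized. CCCP as positive control.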

[25] = Toxicity in anesthetized female mouse model assessed as inflammation at 750 to 1500 uM administered via intravesical instillation after bladder evacuation treated for 1 hr followed by repetition of the treatment after 24 hrs and measured at 24 hrs after final treatment; conditions: in vivo, other
How it was run: (§3)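 Female mice anesthetized, 1–3% isoflurane. Bladder evacuated, then 100 μL of 750 or 1500 μM in 10% DMSO/PBS (or vehicle) instilled by 24G angiocatheter. Catheter left in place for a 1 h dwell. Repeated after 24 h; mice sacrificed 24 h after final dose. Bladder histology read for urothelial height and layers.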

[26] = test system: RT-112; assay: Induction of mitochondrial membrane depolarization in human RT112 cells at 200 uM measured after 2 to 4 hrs by JC-1 staining based confocal microscopy; assay type: functional, cell-based; how it was run: as §2
[27] = Toxicity in anesthetized female mouse model assessed as fibrosis at 750 to 1500 uM administered via intravesical instillation after bladder evacuation treated for 1 hr followed by repetition of the treatment after 24 hrs and measured at 24 hrs after final treatment; conditions: in vivo, other; how it was run: as §3

With `[Br-].[Br-].c1ccc([P+](CCCc2n(Cc3ccc4ccccc4c3)c3ccccc3[n+]2Cc2ccc3ccccc3c2)(c2ccccc2)c2ccccc2)cc1` the “growth inhibition (GI)” value [1] was “Active”, the inhibition of growth at 1000 µM [2] was 100% and the inhibition of growth at 500 µM [3] was 100%. For the same molecule, the GI50 [4] was 200 µM, the solubility [5] was 8000 µg/mL and the “growth inhibition (GI)” value [6] was “Active”. It also gave a growth at 10 µM [7] of 23.7%, a growth at 10 µM [8] of 57.6% and a growth at 10 µM [9] of 6.9%. The growth at 10 µM [10] was 80.2%, the growth at 10 µM [11] was 46.3% and the growth at 10 µM [12] was 85.5%. For the same molecule, the growth at 10 µM [13] was 23.9%, the growth at 10 µM [14] was 79% and the growth at 10 µM [15] was 25.2%. The growth at 10 µM [16] was 84%, the growth at 10 µM [17] was 83.7% and the growth at 10 µM [18] was 81.4%. It also gave a growth at 10 µM [19] of 55%, a growth at 10 µM [20] of 61.2% and a growth at 10 µM [21] of 68.6%. For the same molecule, the Activity [22] was “Active”, the Activity [23] was “Active” and the Activity [24] was “inactive”. For the same molecule, the Activity [25] was “Non-Toxic”, the Activity [26] was “Active” and the Activity [27] was “Non-Toxic”.
